{"source": "ChEMBL document CHEMBL1147363", "about": "“Inhibitory effect of carnosic acid on HIV-1 protease in cell-free assays [corrected]” (J Nat Prod, 1993)", "key": {"[1]": {"target": "Protease (Human immunodeficiency virus 1) (UniProt Q9YQ12)", "sequence (Q9YQ12 as listed by the source)": "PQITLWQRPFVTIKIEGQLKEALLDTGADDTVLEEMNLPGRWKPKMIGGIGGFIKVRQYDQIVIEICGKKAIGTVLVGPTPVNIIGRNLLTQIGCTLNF", "test": "Inhibition of HIV1 recombinant protease expressed in Escherichia coli BL21 (DE3) cells by SDS-PAGE"}, "[2]": {"target": "T1, Cathepsin D (Bos taurus) (UniProt P80209)", "T1 sequence (whole entry)": "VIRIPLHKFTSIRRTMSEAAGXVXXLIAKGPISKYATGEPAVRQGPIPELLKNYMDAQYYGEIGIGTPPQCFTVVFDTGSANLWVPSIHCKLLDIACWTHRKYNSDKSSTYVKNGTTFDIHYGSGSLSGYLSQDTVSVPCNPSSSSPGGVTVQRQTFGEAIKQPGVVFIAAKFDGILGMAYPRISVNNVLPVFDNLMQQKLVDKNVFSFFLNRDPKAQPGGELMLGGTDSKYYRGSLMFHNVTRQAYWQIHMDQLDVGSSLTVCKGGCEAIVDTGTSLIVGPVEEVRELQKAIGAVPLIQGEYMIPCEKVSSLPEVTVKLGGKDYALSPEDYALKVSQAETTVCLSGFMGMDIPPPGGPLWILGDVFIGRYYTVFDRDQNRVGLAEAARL", "test": "Inhibition of bovine spleen cathepsin D up to 10 ug/ml", "how_it_was_run": "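Cathepsin D purified from bovine spleen, 40 nM final. Compound (DMSO stock diluted in 0.1 M Na acetate pH 3.5) preincubated with enzyme 10 min. 2% hemoglobin substrate added, 10 min at 37°. Stopped with 0.33 M trichloroacetic acid. Soluble products treated with NaOH and Folin-Ciocalteu reagent; absorbance read at 750 nm. Tested up to 10 μg/ml.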"}, "[3]": {"species": "Sus scrofa", "test": "Inhibition of pig pepsin up to 10 ug/ml", "how_it_was_run": "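Porcine pepsin, 40 nM final. Compound stock diluted in 0.01 M HCl and preincubated with enzyme 10 min at room temperature. 2% hemoglobin substrate (pH 1.8) added, 10 min at 37°. Stopped with 0.33 M TCA; activity by modified Anson hemoglobin method. Tested up to 10 μg/ml.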"}, "[4]": {"system": "Human immunodeficiency virus 1", "test": "Antiviral activity against HIV1 replication infected in human MT2 cells assessed as reduction in plaque formation after 3 days by MTT assay", "type": "functional", "conditions": "Human immunodeficiency virus 1, MT2, 72 h", "how_it_was_run": "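MT-2 cells pretreated 30 min at room temperature with compound (DMSO stock diluted in RPMI), infected with HIV-1 (3b or rf) 1 h at 36°, washed, then grown 3 days in compound-containing RPMI. Progeny titre measured by plaque assay on poly-L-lysine-coated MT-2 monolayers under agarose overlays, stained with MTT. Activity expressed as percent reduction in titre versus untreated virus; IC90 reported.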"}, "[5]": {"system": "H9", "test": "Cytotoxicity against human H9 cells after 3 or 5 days by XTT assay", "type": "cell-based", "conditions": "h9, 120 h", "how_it_was_run": "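Cells seeded at 1×10^5 per well with graded compound concentrations and grown at 36° for 3 or 5 days depending on cell type. XTT (1 mg/ml, with 0.025 mM phenazine methosulfate) added, 1 h at 36°, OD450 read. TC90 is the concentration giving 90% reduction in viable cells.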"}}, "note": "Activity calls are given as the source filed them. The calls are words filed in the database; no cut-off is given here."}
{"smiles": "CC(C)c1cc2c(c(O)c1O)[C@@]13CCCC(C)(C)[C@@H]1[C@H](OC3=O)[C@H]2O", "values": [{"measurement": "IC90", "setting": "[1]", "value": 0.6, "unit": "µg/mL"}, {"measurement": "Activity", "setting": "[2]", "value": "inactive"}, {"measurement": "Activity", "setting": "[3]", "value": "inactive"}]}
{"smiles": "CC(C)c1cc2c(c(O)c1O)[C@@]1(C(=O)O)CCCC(C)(C)[C@@H]1CC2", "note": "[CARNOSIC ACID]", "values": [{"measurement": "IC90", "setting": "[1]", "value": 0.08, "unit": "µg/mL"}, {"measurement": "Activity", "setting": "[2]", "value": "inactive"}, {"measurement": "IC90", "setting": "[4]", "value": 0.32, "unit": "µg/mL"}, {"measurement": "TC90", "setting": "[5]", "value": 0.36, "unit": "µg/mL"}, {"measurement": "Activity", "setting": "[3]", "value": "inactive"}]}
{"smiles": "CC(C)c1cc2c(c(O)c1O)[C@@]13CCCC(C)(C)[C@@H]1C[C@@H]2OC3=O", "values": [{"measurement": "IC90", "setting": "[1]", "value": "> 10", "unit": "µg/mL"}, {"measurement": "Activity", "setting": "[2]", "value": "inactive"}, {"measurement": "Activity", "setting": "[3]", "value": "inactive"}]}
{"smiles": "COc1c(C(C)C)cc2c(c1OC)[C@@]13CCCC(C)(C)[C@@H]1C[C@@H]2OC3=O", "values": [{"measurement": "IC90", "setting": "[1]", "value": "> 10", "unit": "µg/mL"}, {"measurement": "Activity", "setting": "[2]", "value": "inactive"}, {"measurement": "Activity", "setting": "[3]", "value": "inactive"}]}
{"smiles": "CCO[C@H]1c2cc(C(C)C)c(O)c(O)c2[C@@]23CCCC(C)(C)[C@@H]2[C@@H]1OC3=O", "values": [{"measurement": "IC90", "setting": "[1]", "value": 1.7, "unit": "µg/mL"}, {"measurement": "Activity", "setting": "[2]", "value": "inactive"}, {"measurement": "Activity", "setting": "[3]", "value": "inactive"}]}
{"smiles": "CO[C@H]1c2cc(C(C)C)c(O)c(O)c2[C@@]23CCCC(C)(C)[C@@H]2[C@@H]1OC3=O", "values": [{"measurement": "IC90", "setting": "[1]", "value": 1.5, "unit": "µg/mL"}, {"measurement": "Activity", "setting": "[2]", "value": "inactive"}, {"measurement": "Activity", "setting": "[3]", "value": "inactive"}]}
